Measured values taken from ChEMBL document CHEMBL4354800, “Amphiphilic nebramine-based hybrids Rescue legacy antibiotics from intrinsic resistance in multidrug-resistant Gram-negative bacilli” (Eur J Med Chem, 2019).

How the values were obtained:
[1] = test system: Pseudomonas aeruginosa; assay: Antimicrobial activity against wild type Pseudomonas aeruginosa PAO1 incubated for 18 hrs by broth microdilution method; type: functional; conditions: PAO1, 18 h
Outline: (§1)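 Broth microdilution per CLSI: overnight cultures set to 0.5 McFarland in saline, diluted 1:50 in Mueller-Hinton broth to a final 5 × 10^5 CFU/mL, added to 2-fold serial dilutions, incubated 18 h at 37 °C; MIC is the lowest concentration without visible turbidity, confirmed at 590 nm.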

[2] = test system: Pseudomonas aeruginosa; assay: Synergistic antibacterial activity against wild type Pseudomonas aeruginosa PAO1 assessed as fractional inhibitory concentration index in presence of moxifloxacin incubated for 18 hrs by broth microdilution method; type: functional
Outline: (§2)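 Checkerboard synergy assay. Antibiotic and adjuvant in twofold dilutions in Mueller-Hinton broth. Inoculum 5 × 10^5 CFU/mL from a 0.5 McFarland suspension, 18 h at 37 °C, MIC read by turbidity and confirmed at 590 nm. FIC = MIC in combination / MIC alone for each agent, FICI = sum. Interpreted as ≤0.5 synergy, 0.5–4 no interaction, >4 antagonism.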

[3] = test system: Pseudomonas aeruginosa; assay: Synergistic antibacterial activity against wild type Pseudomonas aeruginosa PAO1 assessed as fractional inhibitory concentration index in presence of minocycline incubated for 18 hrs by broth microdilution method; type: functional
Outline: (§3)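 Checkerboard titration of the adjuvant against the antibiotic, run under the CLSI microdilution conditions (MHB, 5 × 10^5 CFU/mL, 18 h, 37 °C). Each agent's FIC is its MIC in combination divided by its MIC alone; FICI is the sum of the two FICs. FICI ≤0.5 was read as synergy, >0.5–4.0 as no interaction, and >4.0 as antagonism.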

[4] = test system: Pseudomonas aeruginosa; assay: Synergistic antibacterial activity against wild type Pseudomonas aeruginosa PAO1 assessed as fractional inhibitory concentration index in presence of rifampicin incubated for 18 hrs by broth microdilution method; type: functional; outline: as §2
[5] = test system: Pseudomonas aeruginosa; assay: Antimicrobial activity against MDR/XDR Pseudomonas aeruginosa isolate 100036 harboring GyrA Thr83Ile mutant incubated for 18 hrs by broth microdilution method; type: functional; conditions: isolate 100036, 18 h; outline: as §1
[6] = test system: Pseudomonas aeruginosa; assay: Antimicrobial activity against MDR/XDR Pseudomonas aeruginosa isolate PA259-96918 harboring GyrA Thr83Ile mutant incubated for 18 hrs by broth microdilution method; type: functional; conditions: isolate PA259-96918, 18 h; outline: as §1
[7] = test system: Pseudomonas aeruginosa; assay: Antimicrobial activity against MDR/XDR Pseudomonas aeruginosa isolate PA260-97103 harboring GyrA Thr83Ile mutant incubated for 18 hrs by broth microdilution method; type: functional; conditions: isolate PA260-97103, 18 h; outline: as §1
[8] = test system: Pseudomonas aeruginosa; assay: Antimicrobial activity against MDR/XDR Pseudomonas aeruginosa isolate PA262-101856 harboring GyrA Thr83Ile mutant incubated for 18 hrs by broth microdilution method; type: functional; conditions: isolate PA262-101856, 18 h; outline: as §1
[9] = test system: Pseudomonas aeruginosa; assay: Antimicrobial activity against MDR/XDR Pseudomonas aeruginosa isolate 91433 devoid of GyrA Thr83Ile mutant incubated for 18 hrs by broth microdilution method; type: functional; conditions: isolate 91433, 18 h; outline: as §1
[10] = test system: Pseudomonas aeruginosa; assay: Antimicrobial activity against MDR/XDR Pseudomonas aeruginosa isolate 101243 devoid of GyrA Thr83Ile mutant incubated for 18 hrs by broth microdilution method; type: functional; conditions: isolate 101243, 18 h; outline: as §1
[11] = test system: Pseudomonas aeruginosa; assay: Synergistic antibacterial activity against MDR/XDR Pseudomonas aeruginosa isolate PA260-97103 harboring GyrA T83I mutant assessed as fractional inhibitory concentration index in presence of moxifloxacin incubated for 18 hrs by broth microdilution method; type: functional; outline: as §2
[12] = test system: Pseudomonas aeruginosa; assay: Synergistic antibacterial activity against MDR/XDR Pseudomonas aeruginosa isolate 101885 harboring GyrA T83I mutant assessed as fractional inhibitory concentration index in presence of moxifloxacin incubated for 18 hrs by broth microdilution method; type: functional; outline: as §2
[13] = test system: Pseudomonas aeruginosa; assay: Synergistic antibacterial activity against MDR/XDR Pseudomonas aeruginosa isolate 91433 devoid of GyrA T83I mutant assessed as fractional inhibitory concentration index in presence of ciprofloxacin incubated for 18 hrs by broth microdilution method; type: functional; outline: as §2
[14] = test system: Pseudomonas aeruginosa; assay: Synergistic antibacterial activity against MDR/XDR Pseudomonas aeruginosa isolate 100036 harboring GyrA T83I mutant assessed as fractional inhibitory concentration index in presence of minocycline incubated for 18 hrs by broth microdilution method; type: functional; outline: as §2
[15] = test system: Pseudomonas aeruginosa; assay: Synergistic antibacterial activity against MDR/XDR Pseudomonas aeruginosa isolate PA259-96918 harboring GyrAT83I mutant assessed as fractional inhibitory concentration index in presence of minocycline incubated for 18 hrs by broth microdilution method; type: functional; outline: as §2
[16] = test system: Pseudomonas aeruginosa; assay: Synergistic antibacterial activity against MDR/XDR Pseudomonas aeruginosa isolate 91433 devoid of GyrA T83I mutant assessed as fractional inhibitory concentration index in presence of minocycline incubated for 18 hrs by broth microdilution method; type: functional; outline: as §2
[17] = test system: Pseudomonas aeruginosa; assay: Synergistic antibacterial activity against MDR/XDR Pseudomonas aeruginosa isolate PA262-101856 harboring GyrA T83I mutant assessed as fractional inhibitory concentration index in presence of rifampicin incubated for 18 hrs by broth microdilution method; type: functional; outline: as §2
[18] = test system: Pseudomonas aeruginosa; assay: Synergistic antibacterial activity against MDR/XDR Pseudomonas aeruginosa isolate PA260-97103 harboring GyrA T83I mutant assessed as fractional inhibitory concentration index in presence of rifampicin incubated for 18 hrs by broth microdilution method; type: functional; outline: as §2
[19] = test system: Pseudomonas aeruginosa; assay: Synergistic antibacterial activity against MDR/XDR Pseudomonas aeruginosa isolate 100036 harboring T83I mutant assessed as fractional inhibitory concentration index in presence of rifampicin incubated for 18 hrs by broth microdilution method; type: functional; outline: as §2
[20] = test system: Pseudomonas aeruginosa; assay: Synergistic antibacterial activity against MDR/XDR Pseudomonas aeruginosa isolate PA259-96918 harboring T83I mutant assessed as fractional inhibitory concentration index in presence of rifampicin incubated for 18 hrs by broth microdilution method; type: functional; outline: as §2
[21] = test system: Pseudomonas aeruginosa; assay: Synergistic antibacterial activity against MDR/XDR Pseudomonas aeruginosa isolate PA264-104354 harboring T83I mutant assessed as fractional inhibitory concentration index in presence of rifampicin incubated for 18 hrs by broth microdilution method; type: functional; outline: as §2
[22] = test system: Pseudomonas aeruginosa; assay: Synergistic antibacterial activity against MDR/XDR Pseudomonas aeruginosa isolate 101243 devoid of GyrA T83I mutant assessed as fractional inhibitory concentration index in presence of rifampicin incubated for 18 hrs by broth microdilution method; type: functional; outline: as §2
[23] = test system: Klebsiella pneumoniae; assay: Antimicrobial activity against Klebsiella pneumoniae 116381 incubated for 18 hrs by broth dilution method; type: functional; conditions: Klebsiella pneumoniae, 116381, 18 h
Outline: (§4)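 CLSI broth microdilution. Overnight cultures were adjusted to 0.5 McFarland in saline, diluted 1:50 in Mueller-Hinton broth, and inoculated at a final 5 × 10^5 CFU/mL. Compounds were tested as 2-fold serial dilutions and incubated 18 h at 37 °C. MIC was the lowest concentration with no visible turbidity, confirmed by absorbance at 590 nm.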

[24] = test system: Enterobacter cloacae; assay: Antimicrobial activity against Enterobacter cloacae 117029 incubated for 18 hrs by broth dilution method; type: functional; conditions: Enterobacter cloacae, 117029, 18 h; outline: as §4
[25] = test system: Klebsiella pneumoniae; assay: Synergistic antibacterial activity against Klebsiella pneumoniae 116381 assessed as fractional inhibitory concentration index in presence of rifampicin incubated for 18 hrs by broth dilution method; type: functional; outline: as §3
[26] = Retention time of the compound by HPLC analysis; type: physicochemical
[27] = test system: HEK293; assay: Cytotoxicity against HEK293 cells at 50 uM incubated for 48 hrs by PrestoBlue dye based fluorescence assay; type: cell-based; conditions: human, hek293, 48 h
[28] = test system: HepG2; assay: Cytotoxicity against human HepG2 cells at 50 uM incubated for 48 hrs in presence of 50 uM rifampicin by PrestoBlue dye based fluorescence assay; type: cell-based; conditions: hepg2, 48 h

| SMILES | MIC [1] [µg/mL] | fractional inhibitory concentration index (FICI) [2] | fractional inhibitory concentration index (FICI) [3] | fractional inhibitory concentration index (FICI) [4] | MIC [5] [µg/mL] | MIC [6] [µg/mL] | MIC [7] [µg/mL] | MIC [8] [µg/mL] | MIC [9] [µg/mL] | MIC [10] [µg/mL] | fractional inhibitory concentration index (FICI) [11] | fractional inhibitory concentration index (FICI) [12] | fractional inhibitory concentration index (FICI) [13] | fractional inhibitory concentration index (FICI) [14] | fractional inhibitory concentration index (FICI) [15] | fractional inhibitory concentration index (FICI) [16] | fractional inhibitory concentration index (FICI) [17] | fractional inhibitory concentration index (FICI) [18] | fractional inhibitory concentration index (FICI) [20] | Retention_time [26] [min] | other results |
| --- | --- | --- | --- | --- | --- | --- | --- | --- | --- | --- | --- | --- | --- | --- | --- | --- | --- | --- | --- | --- | --- |
| COc1c(N2C[C@@H]3CCCN(CCCCCCCCCCCCO[C@@H]4[C@@H](O)[C@H](N)C[C@H](N)[C@H]4O[C@H]4O[C@H](CN)[C@@H](O)C[C@H]4N)[C@@H]3C2)c(F)cc2c(=O)c(C(=O)O)cn(C3CC3)c12.Cl.Cl.Cl.Cl.Cl | 32 | 0.25 | 0.38 | 0.07 | 128 | > 256 | 32 | > 256 | 32 | 64 | 0.13 | 0.25 | 0.25 | 0.06 | 0.03 - 0.04 | 0.19 | 0.008 - 0.02 | 0.06 | 0.004 - 0.01 | 14.585 | fractional inhibitory concentration index (FICI) [19]: 0.01; fractional inhibitory concentration index (FICI) [21]: 0.02; fractional inhibitory concentration index (FICI) [22]: 0.13; MIC [23]: > 256 µg/mL; MIC [24]: 32 µg/mL; fractional inhibitory concentration index (FICI) [25]: 0.002 - 0.006; Activity [27]: Non-Toxic; Activity [28]: Non-Toxic |
| Cl.Cl.Cl.Cl.Cl.Cl.NC[C@H]1O[C@H](O[C@H]2[C@H](OCCCCCCCCCCN3CCN(Cc4cccc5ccccc45)CC3)[C@@H](O)[C@H](N)C[C@@H]2N)[C@H](N)C[C@@H]1O | 256 | 0.05 | 0.09 | 0.02 | > 512 | > 512 | 32 | 512 | 32 | 512 | 0.08 | 0.07 | 0.38 | 0.031 - 0.033 | 0.016 - 0.031 | 0.19 | 0.02 | 0.05 | 0.004 - 0.006 | 12.917 | fractional inhibitory concentration index (FICI) [19]: 0.004 - 0.012; fractional inhibitory concentration index (FICI) [22]: 0.05 |
| Cl.Cl.Cl.Cl.Cl.NC[C@H]1O[C@H](O[C@H]2[C@H](OCCCCCCCCCCCCN3CCN(c4cc5c(cc4F)c(=O)c(C(=O)O)cn5C4CC4)CC3)[C@@H](O)[C@H](N)C[C@@H]2N)[C@H](N)C[C@@H]1O | 64 | – | 0.047 | 0.047 | – | > 128 | – | – | – | – | – | – | – | – | 0.031 - 0.063 | – | – | – | 0.008 - 0.016 | 14.945 | fractional inhibitory concentration index (FICI) [21]: 0.039; MIC [23]: > 128 µg/mL; MIC [24]: 32 µg/mL; fractional inhibitory concentration index (FICI) [25]: <=0.039; Activity [27]: Non-Toxic; Activity [28]: Non-Toxic |
